The values below come from ChEMBL document CHEMBL1777729, “Structure-based lead identification of ATP-competitive MK2 inhibitors” (Bioorg Med Chem Lett, 2011).

≈ marks a conversion by molar mass, not a printed value. Bounds are passed on as bounds.

The target in data set [1] is MAP kinase-activated protein kinase 2 (Homo sapiens, UniProt P49137). Description: Inhibition of MK2 pretreated for 30 mins before substrate addition measured after 2 hrs by IMAP assay.
Data set [2] has as its system THP-1. Description: Antiinflammatory activity in human THP1 cells assessed as inhibition of LPS-induced TNFalpha production at 10 uM treated 30 mins before LPS challenge measured after 4 hrs by ELISA. The data set is classed as functional. In general terms: ELISA stands for enzyme-linked immunosorbent assay.
The nature of data set [3]: Permeability across human Caco2 cells. In kind it is ADME, cell-based. Conditions: Caco-2, read-out: permeability. For orientation: Passage across Caco-2 layers is used to estimate intestinal permeability.
Data set [4] in a line: Half life in human liver microsomes. The data set is classed as ADME, Microsome.
Data set [5] is described as follows: Permeability of the compound by PAMPA. In kind it is ADME. Conditions: read-out: permeability. For orientation: The PAMPA barrier holds no transporters, so it reflects passive diffusion.
A short description of data set [6]: Half life in rat liver microsomes. The data set is classed as ADME, Microsome.
Data set [7] can be described thus: Plasma protein binding in plasma. The data set is classed as ADME, cell-free. The following applies: read-out: PPB (converted).
Data set [8] in a line: Kinetic solubility of the compound at pH 7.4. The data set is classed as physicochemical. The following applies: buffer.
Another data set concerns PBMC. Put plainly: Antiinflammatory activity in human PBMC cells assessed as inhibition of LPS-induced TNFalpha production treated 30 mins before LPS challenge measured after 4 hrs by ELISA. The data set is classed as functional, cell-based.
The nature of data set [9]: AUC in rat at 10 umol/kg, sc. Conditions: plasma. In kind it is ADME, organism-based. Summed up:
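Rat PK after subcutaneous dosing at 10 µmol/kg; exposure expressed as AUC.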

The nature of data set [10]: AUC in rat at 10 umol/kg, po. The data set is classed as ADME, organism-based. The following applies: plasma. The procedure, abridged:
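Rat PK after oral dosing at 10 µmol/kg; exposure expressed as AUC.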

The subject of data set [11] is Rattus norvegicus. Put plainly: Antiinflammatory activity in rat assessed as inhibition of LPS-induced TNFalpha production in serum at 30 mg/kg, sc administered 1 hr before LPS challenge measured after 1.5 hrs by ELISA.
Data set [12] concerns Rattus norvegicus. Description: Antiinflammatory activity in sc dosed rat assessed as inhibition of LPS-induced TNFalpha production in serum administered 1 hr before LPS challenge measured after 1.5 hrs by ELISA.
Data set [13] can be described thus: AUC in rat at 4 umol/kg, iv. Conditions: plasma. The data set is classed as ADME, organism-based.
Data set [14] relates to Rattus norvegicus. Put plainly: Antiinflammatory activity in rat assessed as inhibition of LPS-induced TNFalpha production in serum at 10 mg/kg, sc administered 1 hr before LPS challenge measured after 1.5 hrs by ELISA.
Data set [15] relates to THP-1. Description: Antiinflammatory activity in human THP1 cells assessed as inhibition of LPS-induced TNFalpha production treated 30 mins before LPS challenge measured after 4 hrs by ELISA. In kind it is functional, cell-based. The procedure, abridged: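 THP1 cells seeded at 1.5 × 10^5 per well in DMEM F12 and rested ≥18 h at 37 °C, 5–7% CO2, humidified. Compounds added in DMSO (0.1% final) for 30 min, then LPS added. After 4 h at 37 °C, TNFα in the culture medium was quantified by ELISA. EC50 from duplicates per dilution.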

For data set [16], the system named is Rattus norvegicus. Put plainly: Antiinflammatory activity in rat assessed as inhibition of LPS-induced TNFalpha production in serum at 12.5 mg/kg, iv administered 1 hr before LPS challenge measured after 1.5 hrs by ELISA.

MAP kinase-activated protein kinase 2, sequence (P49137 whole entry): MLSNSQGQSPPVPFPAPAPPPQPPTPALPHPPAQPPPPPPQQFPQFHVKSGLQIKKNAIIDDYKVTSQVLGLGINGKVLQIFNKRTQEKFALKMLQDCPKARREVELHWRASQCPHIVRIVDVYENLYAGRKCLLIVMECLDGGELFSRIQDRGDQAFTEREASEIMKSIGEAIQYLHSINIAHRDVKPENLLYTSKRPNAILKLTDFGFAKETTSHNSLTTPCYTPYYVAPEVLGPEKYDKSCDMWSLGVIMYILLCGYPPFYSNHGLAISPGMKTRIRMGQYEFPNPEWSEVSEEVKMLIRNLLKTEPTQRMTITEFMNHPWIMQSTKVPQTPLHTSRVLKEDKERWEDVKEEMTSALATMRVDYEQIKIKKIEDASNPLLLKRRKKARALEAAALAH

As to `O=C1NCC2(CCCC2)c2[nH]c(-c3ccnc(-c4cnc5ccccc5c4)n3)cc21`, the EC50 in data set [1] stood at 234 nM. Also, in the data set on THP-1 [2], the inhibition at 10 µM is 50%.

Regarding `O=C1NCCc2[nH]c(-c3ccnc(-c4cnc5ccccc5c4)c3)cc21`, the figures for the Papp in [3] and in data set [5] were 0.5 ×10⁻⁶ cm/s and 0.6 ×10⁻⁶ cm/s, respectively. Besides, the half-life was found to be 35 min in data set [4] and 40 min in data set [6]. In addition, the fraction unbound in [7] is 0.003. In addition, the inhibition at 10 µM in the data set on THP-1 [2] came to 38%.

For the compound `NCCn1nc(-c2ccnc(-c3cnc4ccccc4c3)c2)cc1C(=O)O`, the EC50 in [1] was found to be 28 nM. Besides, the kinetic solubility in [8] was 33 µg/mL (≈ 91.8 µM). Besides, the inhibition at 10 µM in the data set on THP-1 [2] was determined as 7%.

Regarding `NCC1CNC(=O)c2cc(-c3ccnc(-c4cnc5ccccc5c4)c3)nn21` (configuration not stated), the EC50 in data set [1] was determined as 151 nM.

`O=C1NCC2(CCNCC2)c2[nH]c(-c3ccnc(-c4ccc5c(c4)OCO5)n3)cc21`: the half-life in [4] is 91 min; in [6], > 120 min. Besides, the EC50 turned out to be 260 nM with PBMC and 980 nM in the data set on THP-1 [15]. Further, the figures for the AUC in [9], in data set [10] and in data set [13] were 2.71 µM·h, 0.016 µM·h and 1.26 µM·h, respectively. Further, the inhibition in vivo at 30 mg/kg with Rattus norvegicus [11] is 85%. In [7], the fraction unbound is 0.03. The inhibition entry in the data set on Rattus norvegicus [12] is “Dose-dependent effect”. Further, in [8], the solubility (kinetic) was determined as 37 µg/mL (≈ 91.7 µM). Also, the inhibition in vivo at 10 mg/kg in the data set with Rattus norvegicus [14] is 54%. Also, the inhibition in vivo at 12.5 mg/kg in the data set on Rattus norvegicus [16] was determined as 92%.

With `O=C1NCC2(CCNCC2)c2[nH]c(-c3ccnc(-c4cnc5ccccc5c4)n3)cc21`, the EC50 in [1] was 6 nM. In data set [8], this compound came in with a kinetic solubility of 23 µg/mL (≈ 56 µM).

A word on the EC50: it is the concentration needed to bring the measured effect to its halfway point. A word on the inhibition: it is the relative decrease from the control value, in per cent. A word on the half-life: it is how long it takes for the measured level to halve. Usually kinetic solubility stands for the concentration staying in solution when a stock, usually in DMSO, is diluted into the medium. Broadly, the AUC is concentration integrated over time. The inhibition in vivo is the percentage by which the read-out fell short of the control.
